{"data": "Experimental data of several laboratories", "sample": "plasma", "note": "Protocols differ between the studies behind these lines."}
{"SMILES": "COc1ccc([C@@H](O)c2cc(-c3ncnc4cc(N5CCOCC5)ccc34)c(F)cc2Cl)nn1", "host": "human", "route": "oral", "dose": "200 mg", "setting": "single dose, patients", "half-life": "3.94 h"}
{"SMILES": "CC(C)n1c(Nc2cccnc2)nc2cnc(Nc3ccc(N4CCN(C)CC4)cc3)nc21", "host": "male human", "route": "oral", "dose": "150 mg", "setting": "single dose", "half-life": "36 h"}
{"SMILES": "CNC(=O)n1ccc2cc(Oc3ccnc(NC(=O)c4ccc(C5CCN(CCO)CC5)cc4)c3)c(OCCOC)cc21", "host": "human", "route": "oral", "dose": "35 mg", "setting": "single dose, fed, healthy volunteers", "half-life": "28.3 h"}
{"SMILES": "CC[C@H](C)CCCCC(=O)N[C@@H](CCN)C(=O)N[C@H](C(=O)N[C@@H](CCN)C(=O)N[C@H]1CCNC(=O)[C@H]([C@@H](C)O)NC(=O)[C@H](CCN)NC(=O)[C@H](CCN)NC(=O)[C@H](CC(C)C)NC(=O)[C@@H](Cc2ccccc2)NC(=O)[C@H](CCN)NC1=O)[C@@H](C)O", "host": "human", "route": "intravenous", "dose": "0.75 mg/kg", "setting": "single dose, infusion", "half-life": "5.44 h"}
{"SMILES": "Cc1ccc(C(=O)Nc2ccc(CN3CCN(C)CC3)c(C(F)(F)F)c2)cc1C#Cc1cnc2[nH]ncc2c1", "host": "human", "route": "oral", "dose": "40 mg", "setting": "single dose, healthy volunteers", "half-life": "26.1 h"}
{"SMILES": "Cc1ccc(NC(=O)c2ccc(CN3CCN(C)CC3)cc2)cc1Nc1nccc(-c2cncc(-c3oncc3C)c2)n1", "host": "human", "route": "oral", "dose": "200 mg/day", "setting": "multiple doses, steady state, healthy volunteers", "half-life": "23.3 h"}
{"SMILES": "Cn1cc(Nc2nc(N)nc(-c3cccc(-n4ccc5cc(C6CC6)cc(F)c5c4=O)c3CO)n2)cn1", "host": "human", "route": "oral", "dose": "300 mg", "setting": "single dose, fasted, suspension", "half-life": "9 h"}
{"SMILES": "NC(=S)NN=Cc1ncccc1N", "host": "human", "route": "oral", "dose": "150 mg", "half-life": "1.5 h"}
{"SMILES": "NS(=O)(=O)OC[C@@H]1C[C@@H](n2ccc3c(N[C@H]4CCc5ccccc54)ncnc32)C[C@@H]1O", "host": "human", "route": "intravenous", "dose": "20 mg/m²", "setting": "patients", "half-life": "5.1 h"}
